From ChEMBL document CHEMBL1124429, “Heterocyclic analogues of benzamide antiarrhythmic agents” (J Med Chem, 1989)
Values joined by “and” are separate entries in the source; they are usually repeats but may differ in a detail not shown here. Equal entries are not always repeated. Values belong to the compound of their own block, whether it stands above or below them.

What was measured:
Canis familiaris [1] = species on record: Canis familiaris; test: Percent change from control in the rate of rise of phase 0 of the action potential at 10 uM concentration on Canine Purkinje fibers.; value ranges from -20 - -3; format: organism-based, Canis lupus familiaris, Purkinje fiber; conditions: dog, in vitro
Canis familiaris [2] = species on record: Canis familiaris; test: The maximum percent change in action potential (Vmax) at concentration observed (100 uM) was tested on Canine Purkinje fibers; parameters: species or system Canis lupus familiaris, Purkinje fiber; conditions: dog
How it was run: (§1)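 Canine Purkinje fibers were held in oxygenated (95% O2–5% CO2) physiological saline, pH 7.35–7.40, at 36 ± 0.5 °C and paced at 1.0 Hz with 2-ms pulses at twice diastolic threshold. Intracellular microelectrodes (3 M KCl) recorded Vmax and APD95 simultaneously. After up to 1 h of stabilization, compounds were tested from 10^-8 to 10^-3 M with 30 min per concentration. One compound per fiber, with vehicle controls. For N ≥ 3, values are the mean with the range.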

Canis familiaris [3] = species on record: Canis familiaris; test: The maximum percent change in action potential (Vmax) at concentration observed (30 uM ) was tested on Canine Purkinje fibers; parameters: species or system Canis lupus familiaris, Purkinje fiber; conditions: dog; how it was run: as §1
Canis familiaris [4] = species on record: Canis familiaris; test: Maximum percent change in conduction time (CT) at 100 uM concentration tested on Canine ventricular muscle fibre; format: functional, Canis lupus familiaris, Muscle tissue
How it was run: (§2)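 Canine right ventricular papillary muscle strips were superfused at 36 ± 0.5 °C with saline gassed with 95% O2/5% CO2. Diastolic threshold was found with 2-ms stimuli at 4000 ms cycle length, then pacing at 4× threshold for 60 min equilibration. FRP was measured at 1000 ms cycle length by S1-S2 premature stimulus after every tenth S1. Conduction time came from a bipolar electrogram. Various compound concentrations were tested, one compound per strip, with vehicle controls. Percent change from control was taken at 10 µM, or the maximum change with its concentration; for N ≥ 3, mean with range.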

Canis familiaris [5] = species on record: Canis familiaris; test: Maximum percent change in conduction time (CT) at 10 uM concentration tested on Canine ventricular muscle fibre; format: functional, Canis lupus familiaris, Muscle tissue; how it was run: as §2
Canis familiaris [6] = species on record: Canis familiaris; test: Percent change from control in conduction time (CT) at 10 uM concentration tested on Canine ventricular muscle fibre.; value ranges from -20-2; format: functional, Canis lupus familiaris, Muscle tissue; how it was run: as §2
Canis familiaris [7] = species on record: Canis familiaris; test: Maximum percent change in repolarization at 100 uM concentration on Canine Purkinje fibers.; format: functional, Canis lupus familiaris, Purkinje fiber
How it was run: (§3)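 Isolated canine Purkinje fibers were superfused with physiological saline gassed with 95% O2/5% CO2 (pH 7.35–7.40) at 36 ± 0.5 °C. Paced at 1.0 Hz with 2-ms pulses at twice diastolic threshold. After up to 1 h stabilization, compounds were tested over 10^-8 to 10^-3 M, 30 min per concentration, one compound per fiber, with vehicle controls. Intracellular microelectrodes (3 M KCl) recorded Vmax and APD95; maximum percent change from control is reported with its concentration.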

Canis familiaris [8] = species on record: Canis familiaris; test: Maximum percent change in repolarization at 10 uM concentration on Canine Purkinje fibers.; format: functional, Canis lupus familiaris, Purkinje fiber; how it was run: as §3
Canis familiaris [9] = species on record: Canis familiaris; test: Maximum percent change in repolarization at 30 uM concentration on Canine Purkinje fibers.; format: functional, Canis lupus familiaris, Purkinje fiber; how it was run: as §3
Canis familiaris [10] = species on record: Canis familiaris; test: Percent change in repolarization at 10 Purkinje fibers.; value ranges from -13 - -3; format: functional, Canis lupus familiaris, Purkinje fiber; how it was run: as §1
Canis familiaris [11] = species on record: Canis familiaris; test: Maximum percent change in functional refractory period (FRP) at 10 uM on Canine ventricular muscle fibre.; parameters: species or system Canis lupus familiaris, Muscle tissue; how it was run: as §2
Canis familiaris [12] = species on record: Canis familiaris; test: Percent change from control in the functional refractory period (FRP) at 10 uM conc on Canine ventricular muscle fibre.; value ranges from -9-28; parameters: species or system Canis lupus familiaris, Muscle tissue; how it was run: as §2
Canis familiaris [13] = species on record: Canis familiaris; test: Maximum percent change in functional refractory period (FRP) at 100 uM on Canine ventricular muscle fibre.; parameters: species or system Canis lupus familiaris, Muscle tissue; how it was run: as §2
Canis familiaris [14] = species on record: Canis familiaris; test: Percent change from control in the rate of rise of phase 0 of the action potential at 10 uM concentration on Canine Purkinje fibers.; parameters: species or system Canis lupus familiaris, Purkinje fiber; conditions: dog, in vitro
Canis familiaris [15] = species on record: Canis familiaris; test: Maximum Percent change from control in the rate of rise of phase 0 of the action potential at 100 uM concentration on Canine Purkinje fibers.; format: Canis lupus familiaris, Purkinje fiber; conditions: dog, in vitro; how it was run: as §3
Canis familiaris [16] = species on record: Canis familiaris; test: Maximum Percent change from control in the rate of rise of phase 0 of the action potential at 30 uM concentration on Canine Purkinje fibers.; parameters: species or system Canis lupus familiaris, Purkinje fiber; conditions: dog, in vitro; how it was run: as §3
Canis familiaris [17] = species on record: Canis familiaris; test: Percent change from control in conduction time (CT) at 10 uM concentration tested on Canine ventricular muscle fibre.; M is minimal(<10% change in CT); format: functional; conditions: Canis lupus familiaris, Muscle tissue; how it was run: as §2
Canis familiaris [18] = species on record: Canis familiaris; test: Maximum percent change in repolarization at 0.1 uM concentration on Canine Purkinje fibers.; format: functional, Canis lupus familiaris, Purkinje fiber; how it was run: as §3
Canis familiaris [19] = species on record: Canis familiaris; test: Maximum percent change in repolarization at 1 uM concentration on Canine Purkinje fibers.; format: functional, Canis lupus familiaris, Purkinje fiber; how it was run: as §3
Canis familiaris [20] = species on record: Canis familiaris; test: Percent change in repolarization at 10 Purkinje fibers.; value ranges from 3-7; format: functional, Canis lupus familiaris, Purkinje fiber; how it was run: as §1
Canis familiaris [21] = species on record: Canis familiaris; test: Percent change from control in the functional refractory period (FRP) at 10 uM conc. on Canine ventricular muscle fibre.; parameters: species or system Canis lupus familiaris, Muscle tissue; how it was run: as §2
Cavia porcellus [22] = species on record: Cavia porcellus; test: Concentration of compound which gives a 20% decrease in contractile force was tested on papillary muscle of guinea pig, activity was expressed as EC-20; NR is not reached..; format: functional; conditions: Muscle tissue
How it was run: (§4)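 Contractile force measured in an isolated cardiac muscle preparation. Value is the concentration giving a 20% decrease in force of contraction. NR marks that this decrease was not reached. Values come from individual experiments; for N ≥ 3, the mean is given with the range.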

Canis familiaris [23] = species on record: Canis familiaris; test: Percent change from control in the rate of rise of phase 0 of the action potential at 10 uM concentration on Canine Purkinje fibers.; value ranges from -17.0-2.0; parameters: species or system Canis lupus familiaris, Purkinje fiber; conditions: dog, in vitro
Canis familiaris [24] = species on record: Canis familiaris; test: Maximum Percent change from control in the rate of rise of phase 0 of the action potential at 0.1 uM concentration on Canine Purkinje fibers.; parameters: species or system Canis lupus familiaris, Purkinje fiber; how it was run: as §3
Canis familiaris [25] = species on record: Canis familiaris; test: Maximum Percent change from control in the rate of rise of phase 0 of the action potential at 10 uM concentration on Canine Purkinje fibers.; format: functional, Canis lupus familiaris, Purkinje fiber; conditions: dog, in vitro; how it was run: as §3
Canis familiaris [26] = species on record: Canis familiaris; test: Maximum percent change in conduction time (CT) at 0.1 uM concentration tested on Canine ventricular muscle fibre; format: functional, Canis lupus familiaris, Muscle tissue; how it was run: as §2
Canis familiaris [27] = species on record: Canis familiaris; test: Maximum percent change in conduction time (CT) at 1 uM concentration tested on Canine ventricular muscle fibre; format: functional, Canis lupus familiaris, Muscle tissue; how it was run: as §2
Canis familiaris [28] = species on record: Canis familiaris; test: Percent change in repolarization at 10 Purkinje fibers.; value ranges from -1-49; format: functional, Canis lupus familiaris, Purkinje fiber; how it was run: as §1
Canis familiaris [29] = species on record: Canis familiaris; test: Percent change from control in the functional refractory period (FRP) at 10 uM concentration on Canine ventricular muscle fibre.; parameters: species or system Canis lupus familiaris, Muscle tissue; how it was run: as §2
Cavia porcellus [30] = species on record: Cavia porcellus; test: Concentration of compound ( ) which gives a 20% decrease in contractile force was tested on papillary muscle of guinea pig, activity was expressed as EC-20.; NR is not reached.; format: functional; conditions: Muscle tissue; how it was run: as §4

- Vmax (Canis familiaris [1]): -11.3%
- Vmax (Canis familiaris [2]): -31%
- Vmax (Canis familiaris [3]): -15% and -39%
SMILES: CCN(CC)CCCNC(=O)c1cccc2[nH]ccc12
- CT (Canis familiaris [4]): 12%
- CT (Canis familiaris [5]): -7%
- CT (Canis familiaris [6]): -8.8%
- APD95 (Canis familiaris [7]): -26%
- APD95 (Canis familiaris [8]): -3%
- APD95 (Canis familiaris [9]): -22%
- APD95 (Canis familiaris [10]): -7.7%
- FRP (Canis familiaris [11]): 11%
- FRP (Canis familiaris [12]): 10%
- FRP (Canis familiaris [13]): 36%

- Vmax (Canis familiaris [14]): 4.6%
- Vmax (Canis familiaris [15]): 7%
- Vmax (Canis familiaris [16]): -1%
SMILES: CCN(CC)CCCNC(=O)c1c(O)cc(C)nc1C
- CT (Canis familiaris [4]): -7%
- CT (Canis familiaris [17]): Minimal
- APD95 (Canis familiaris [18]): 5%
- APD95 (Canis familiaris [19]): 4%
- APD95 (Canis familiaris [9]): 15%
- APD95 (Canis familiaris [20]): 5%
- FRP (Canis familiaris [21]): 13%
- EC20 (Cavia porcellus [22]): Not reached

- Vmax (Canis familiaris [23]): -6.3%
- Vmax (Canis familiaris [24]): -3%
- Vmax (Canis familiaris [15]): -42%
- Vmax (Canis familiaris [25]): -17%
SMILES: CCN(CC)CCNC(=O)c1[nH]c(C)c(C)c1C
- CT (Canis familiaris [26]): 7%
- CT (Canis familiaris [27]): -5%
- CT (Canis familiaris [17]): Minimal
- APD95 (Canis familiaris [7]): -9%
- APD95 (Canis familiaris [9]): 12%
- APD95 (Canis familiaris [28]): 19.7%
- FRP (Canis familiaris [11]): 24%
- FRP (Canis familiaris [29]): 24%
- EC20 (Cavia porcellus [30]): Not reached
